Test results reported in ChEMBL document CHEMBL1154315, “Discovery of 3-(2-cyano-4-pyridyl)-5-(4-pyridyl)-1,2,4-triazole, FYX-051 - a xanthine oxidoreductase inhibitor for the treatment of hyperuricemia [corrected]” (Bioorg Med Chem Lett, 2009).

Assays:
[1] = biological target: T1, Xanthine dehydrogenase/oxidase (Bos taurus, UniProt P80457); experiment: Inhibition of bovine milk XOR-mediated uric acid formation after 15 mins by spectrophotometer
Rattus norvegicus [2] = experiment: Reduction of uric acid level in rat serum at 0.3 mg/kg, po after 6 hrs by phosphotungstic acid method; type: functional; set-up: scale not given: the % may be the effect or the level left
How it was run: (§1)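 Rats were dosed orally. Blood was drawn from the orbital sinus 2 or 6 h later, clotted 1 h at room temperature and centrifuged. Serum uric acid was measured by the phosphotungstic acid method. Values are mean ± SD of at least three rats.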

CYP3A4 = CYP3A4 (Homo sapiens, UniProt P08684); experiment: Inhibition of CYP3A4 in human liver microsomes assessed as inhibition of testosterone hydroxylation at 10 uM by HPLC analysis; type: ADME, Microsome; set-up: dose 10 uM; conditions: probe testosterone (hydroxylation)
Chain of CYP3A4 (P08684 whole entry): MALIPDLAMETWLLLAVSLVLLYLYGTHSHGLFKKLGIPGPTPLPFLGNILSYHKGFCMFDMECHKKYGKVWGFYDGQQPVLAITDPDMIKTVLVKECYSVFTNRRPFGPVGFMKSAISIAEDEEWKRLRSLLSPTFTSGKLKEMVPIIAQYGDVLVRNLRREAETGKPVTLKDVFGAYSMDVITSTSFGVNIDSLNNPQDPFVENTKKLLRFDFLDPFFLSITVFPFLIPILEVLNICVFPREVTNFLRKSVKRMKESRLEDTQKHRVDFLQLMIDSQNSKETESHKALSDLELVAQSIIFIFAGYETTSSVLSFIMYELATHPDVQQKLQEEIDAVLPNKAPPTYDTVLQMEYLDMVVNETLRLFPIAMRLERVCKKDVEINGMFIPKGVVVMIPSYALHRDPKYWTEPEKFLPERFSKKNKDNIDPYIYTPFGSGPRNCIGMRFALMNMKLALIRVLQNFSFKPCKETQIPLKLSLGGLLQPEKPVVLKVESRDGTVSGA

[3] = biological target: T1, Xanthine dehydrogenase/oxidase; experiment: Inhibition of bovine milk XOR-mediated uric acid formation at 10 uM after 15 mins by spectrophotometer; conditions: cattle, 0.25 h
Rattus norvegicus [4] = experiment: Reduction of uric acid level in rat serum at 0.3 mg/kg, po after 2 hrs by phosphotungstic acid method; type: functional; set-up: scale not given: the % may be the effect or the level left
How it was run: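 Test compound dosed orally to rats; blood drawn from orbital sinus 2 or 6 h post-dose, clotted 1 h at room temperature, centrifuged. Serum uric acid measured by phosphotungstic acid method. Mean ± SD of at least three rats.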

[5] = Cmax in rat at 3 mg/kg, po by LC-MS method; type: ADME, organism-based; set-up: dose 3 mg/kg, route oral; conditions: in vivo
How it was run: (§2)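 After oral dosing to rats, jugular vein blood was collected at predetermined times and centrifuged to plasma. Plasma was mixed with acetonitrile containing an internal standard and centrifuged, and the supernatant was analysed by LC–MS.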

Rattus norvegicus [6] = experiment: Reduction of uric acid level in rat serum at 3 mg/kg, po after 6 hrs by phosphotungstic acid method; type: functional; set-up: scale not given: the % may be the effect or the level left; how it was run: as §1
Rattus norvegicus [7] = experiment: Reduction of uric acid level in rat serum at 1 mg/kg, po after 6 hrs by phosphotungstic acid method; type: functional; set-up: scale not given: the % may be the effect or the level left; how it was run: as §1
[8] = Bioavailability in rat at 3 mg/kg; type: ADME, organism-based; conditions: in vivo
[9] = Half life in rat at 3 mg/kg, po by LC-MS method; type: ADME, organism-based; set-up: dose 3 mg/kg, route oral; conditions: in vivo
[10] = Cmax in rat at 1 mg/kg, po by LC-MS method; type: ADME, organism-based; set-up: dose 1 mg/kg, route oral; conditions: in vivo; how it was run: as §2

T1 sequence (P80457 whole entry): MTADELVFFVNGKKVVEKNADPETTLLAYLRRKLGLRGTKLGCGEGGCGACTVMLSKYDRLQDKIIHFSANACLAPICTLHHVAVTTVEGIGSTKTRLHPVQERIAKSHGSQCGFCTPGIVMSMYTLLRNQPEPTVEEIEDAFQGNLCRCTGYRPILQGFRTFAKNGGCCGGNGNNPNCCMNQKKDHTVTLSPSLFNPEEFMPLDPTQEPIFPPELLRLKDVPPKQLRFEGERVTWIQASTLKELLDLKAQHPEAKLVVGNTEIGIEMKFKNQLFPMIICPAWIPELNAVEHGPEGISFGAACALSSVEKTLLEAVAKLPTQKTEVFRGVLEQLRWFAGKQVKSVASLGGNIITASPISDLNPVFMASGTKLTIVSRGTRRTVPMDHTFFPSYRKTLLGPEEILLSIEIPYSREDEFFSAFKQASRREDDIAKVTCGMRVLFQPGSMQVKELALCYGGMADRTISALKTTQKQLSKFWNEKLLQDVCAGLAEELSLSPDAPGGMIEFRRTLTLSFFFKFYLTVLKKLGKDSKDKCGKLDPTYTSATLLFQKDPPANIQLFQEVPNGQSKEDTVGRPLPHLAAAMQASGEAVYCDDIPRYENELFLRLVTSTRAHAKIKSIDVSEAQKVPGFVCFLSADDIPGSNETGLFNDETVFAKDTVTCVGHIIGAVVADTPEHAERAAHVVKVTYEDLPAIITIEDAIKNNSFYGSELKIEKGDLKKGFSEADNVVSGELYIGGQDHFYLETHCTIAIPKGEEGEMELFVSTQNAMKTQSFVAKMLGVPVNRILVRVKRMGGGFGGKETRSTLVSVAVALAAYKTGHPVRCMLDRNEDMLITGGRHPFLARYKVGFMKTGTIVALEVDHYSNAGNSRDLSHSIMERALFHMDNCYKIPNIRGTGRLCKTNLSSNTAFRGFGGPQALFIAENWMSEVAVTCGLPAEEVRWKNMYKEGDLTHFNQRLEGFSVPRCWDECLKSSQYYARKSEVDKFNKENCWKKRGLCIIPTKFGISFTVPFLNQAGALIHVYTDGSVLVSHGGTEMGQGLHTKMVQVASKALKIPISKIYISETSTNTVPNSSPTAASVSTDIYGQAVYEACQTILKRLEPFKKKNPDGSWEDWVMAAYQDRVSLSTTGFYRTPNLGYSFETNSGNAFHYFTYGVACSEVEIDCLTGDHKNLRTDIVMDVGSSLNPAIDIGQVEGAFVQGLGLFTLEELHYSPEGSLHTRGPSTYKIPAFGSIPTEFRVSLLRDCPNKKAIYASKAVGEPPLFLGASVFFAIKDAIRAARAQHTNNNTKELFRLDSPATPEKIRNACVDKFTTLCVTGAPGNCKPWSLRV

IC50 [1]	Compound	Activity (Rattus norvegicus [2])	also measured
17 nM	Cc1cc(-c2nc(-c3ccc(OCC(C)C)c(C#N)c3)n[nH]2)ccn1	46%	–
–	c1ccc(-c2n[nH]c(-c3ccncc3)n2)nc1	–	inhibition at 10 µM (CYP3A4): 20.3%; inhibition at 10 µM [3]: 31%
–	Oc1ncnc2[nH]ncc12 [ALLOPURINOL]	-3.3%	Activity (Rattus norvegicus [4]): 35.9%
63 nM	Cc1cc(-c2n[nH]c(-c3ccnc(OCC(C)C)c3)n2)ccn1	2.3%	Cmax [5]: 1440 ng/mL
6.8 nM	c1ccc(-c2cc(-c3n[nH]c(-c4ccncc4)n3)ccn2)cc1	-0.4%	–
4.9 nM	CC(C)COc1ccc(-c2n[nH]c(-c3ccncc3)n2)cc1C#N	36.3%	–
24 nM	CC(C)COc1ccc(-c2n[nH]c(-c3ccncc3)n2)cn1	13.4%	Activity (Rattus norvegicus [6]): 13.4%
59 nM	Cc1cc(-c2n[nH]c(-c3ccnc(C#N)c3)n2)ccn1	41.1%	inhibition at 10 µM (CYP3A4): 4.7%; Cmax [5]: 3970 ng/mL
170 nM	CSc1cc(-c2nc(-c3ccnc(C)c3)n[nH]2)ccn1	19.2%	–
130 nM	c1cncc(-c2n[nH]c(-c3ccncc3)n2)c1	–	inhibition at 10 µM (CYP3A4): 10.4%; Activity (Rattus norvegicus [7]; dose 1 mg/kg): -7.7%
9.9 nM	Brc1cc(-c2n[nH]c(-c3ccncc3)n2)ccn1	-6.2%	–
170 nM	c1cc(-c2n[nH]c(-c3ccncc3)n2)ccn1	–	inhibition at 10 µM (CYP3A4): 18.5%; Activity (Rattus norvegicus [7]; dose 1 mg/kg): -6.8%
89 nM	Cc1cc(-c2n[nH]c(-c3ccnc(Cl)c3)n2)ccn1	32.9%	Cmax [5]: 4070 ng/mL
48 nM	Fc1cc(-c2n[nH]c(-c3ccncc3)n2)ccn1	-0.2%	inhibition at 10 µM (CYP3A4): 40.2%
–	CC(C)COc1cc(-c2nc(-c3ccnc(C#N)c3)n[nH]2)ccn1	1.9%	–
18 nM	N#Cc1cc(-c2n[nH]c(-c3ccnc(C#N)c3)n2)ccn1	32%	–
–	CSc1cc(-c2nc(-c3ccnc(C#N)c3)n[nH]2)ccn1	-3.7%	–
7.9 nM	Clc1cc(-c2n[nH]c(-c3ccncc3)n2)ccn1	–	inhibition at 10 µM (CYP3A4): 54.1%; Activity (Rattus norvegicus [7]; dose 1 mg/kg): 26.5%; Cmax [5]: 4360 ng/mL

IC50 [1]	Compound	Activity (Rattus norvegicus [2])	also measured
17 nM	COc1ccc(-c2n[nH]c(-c3ccnc(C)c3)n2)cc1[N+](=O)[O-]	19.3%	–
38 nM	N#Cc1ccc(-c2n[nH]c(-c3ccncc3)n2)cn1	–	Activity (Rattus norvegicus [7]; dose 0.3 mg/kg, in the assay text read “at 0.3 mg/kg” for “at 1 mg/kg”): -4%
–	N#Cc1cc(-c2n[nH]c(-c3ccnc(-c4ccccc4)c3)n2)ccn1	4.2%	–
310 nM	Cc1cc(-c2n[nH]c(-c3ccnc(C)c3)n2)ccn1	26.1%	inhibition at 10 µM (CYP3A4): 15.3%
30 nM	Cc1cc(-c2nc(-c3ccc(Cl)c([N+](=O)[O-])c3)n[nH]2)ccn1	19.8%	–
590 nM	CC(C)COc1ccc(-c2n[nH]c(-c3ccnc(C#N)c3)n2)cn1	–	Activity (Rattus norvegicus [6]): -6.1%
31 nM	COCCOCCOc1ccc(-c2nc(-c3ccnc(C)c3)n[nH]2)cc1C#N	52%	–
3.3 nM	COc1ccc(-c2n[nH]c(-c3ccncc3)n2)cc1[N+](=O)[O-]	19.6%	–
–	CC(C)CSc1cc(-c2nc(-c3ccnc(C#N)c3)n[nH]2)ccn1	-1.4%	–
5.3 nM	N#Cc1cc(-c2n[nH]c(-c3ccncc3)n2)ccn1 [TOPIROXOSTAT]	51.1%	inhibition at 10 µM (CYP3A4): 18.6%; bioavailability [8]: 69.6%; half-life [9]: 19.7 h; Activity (Rattus norvegicus [4]): 59.9%
170 nM	Cc1cc(-c2nc(-c3ccc(OCC(C)C)nc3)n[nH]2)ccn1	13%	–
28 nM	Cc1cc(-c2nc(-c3ccncc3)n[nH]2)ccn1	-0.4%	inhibition at 10 µM (CYP3A4): 24.7%; Cmax [10]: 1240 ng/mL
46 nM	Cc1cc(-c2n[nH]c(-c3ccnc(SCC(C)C)c3)n2)ccn1	4.5%	–
10 nM	Cc1cc(-c2nc(-c3ccc(OCC(C)C)c([N+](=O)[O-])c3)n[nH]2)ccn1	39.1%	–
39 nM	N#Cc1cc(-c2n[nH]c(-c3ccnc(Cl)c3)n2)ccn1	33.6%	inhibition at 10 µM (CYP3A4): 3.6%; Cmax [5]: 5340 ng/mL
59 nM	Cc1cc(-c2n[nH]c(-c3ccnc(-c4ccccc4)c3)n2)ccn1	8%	–
4.7 nM	O=[N+]([O-])c1cc(-c2n[nH]c(-c3ccncc3)n2)ccc1Cl	0.9%	–
3.7 nM	CC(C)COc1ccc(-c2n[nH]c(-c3ccncc3)n2)cc1[N+](=O)[O-]	33.7%	–
